# Source: ChEMBL document CHEMBL5620402, “Development of submicromolar 17β-HSD10 inhibitors and their in vitro and in vivo evaluation” (Eur J Med Chem, 2023)
# Columns and labels:
# [1] = Dissociation constant, pKa of compound using buffers of given pH (range from 3.0 to 11.5) by UV-VIS spectrophotometry; assay type: physicochemical
# Summary of the method: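 Compound (10 μL of 1 mg/mL) was put into 490 μL of buffers spanning pH 3.0–11.5 in 0.5-unit steps. UV spectra were scanned at 200–400 nm and 20 °C. pKa was fitted from the sigmoidal absorbance of the dissociated form versus pH.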
# [2] = molecular target: T1, 3-hydroxyacyl-CoA dehydrogenase type-2 (Homo sapiens) (UniProt Q99714); assay: Inhibition of recombinant 17beta-HSD10 (unknown origin) expressed in Escherichia coli BL21 (DE3) assessed as residual activity at 10 uM using acetoacetyl-CoA as substrate by SAAC method relative to control
# T1 sequence (whole entry): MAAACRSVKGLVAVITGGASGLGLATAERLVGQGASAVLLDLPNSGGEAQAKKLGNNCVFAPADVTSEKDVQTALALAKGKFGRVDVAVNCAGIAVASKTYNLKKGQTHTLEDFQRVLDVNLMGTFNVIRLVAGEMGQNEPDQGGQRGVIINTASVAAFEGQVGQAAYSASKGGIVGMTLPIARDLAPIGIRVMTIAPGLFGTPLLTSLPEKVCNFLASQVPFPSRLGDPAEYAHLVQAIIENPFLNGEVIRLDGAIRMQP
# Summary of the method: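 Recombinant 17β-HSD10 from E. coli BL21(DE3), 0.15 μg, was mixed with 320 μmol/L NADH in Tris-HCl pH 7.4 assay buffer. It was preincubated 5 min at 37 °C with 1 or 10 μM inhibitor or vehicle, then 320 μmol/L acetoacetyl-CoA was added. A340 was followed for 5 min. Residual activity is % of control, triplicate mean ± SD, with t-test versus control.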
# [3] = molecular target: T2, Citrate synthase, mitochondrial (Sus scrofa) (UniProt P00889); assay: Inhibition of pig brain mitochondrial citrate synthase assessed as activity at 50 uM by DTNB method (reference value: 100 + /- 5.5%); set-up: scale not given: the % may be the effect or the level left; settings: Mitochondria
# T2 sequence (whole entry): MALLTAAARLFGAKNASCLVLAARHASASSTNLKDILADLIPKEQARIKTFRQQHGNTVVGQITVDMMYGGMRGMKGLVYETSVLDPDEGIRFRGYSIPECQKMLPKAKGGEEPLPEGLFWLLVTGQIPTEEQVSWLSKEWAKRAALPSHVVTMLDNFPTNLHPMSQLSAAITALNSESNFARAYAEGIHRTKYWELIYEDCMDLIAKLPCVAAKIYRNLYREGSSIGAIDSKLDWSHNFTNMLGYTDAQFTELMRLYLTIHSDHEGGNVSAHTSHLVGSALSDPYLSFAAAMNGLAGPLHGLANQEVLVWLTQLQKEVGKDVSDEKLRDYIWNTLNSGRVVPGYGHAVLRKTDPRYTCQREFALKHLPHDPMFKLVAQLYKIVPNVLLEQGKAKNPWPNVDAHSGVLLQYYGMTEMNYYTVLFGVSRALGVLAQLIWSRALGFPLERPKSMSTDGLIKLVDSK
# [4] = species: Sus scrofa; assay: Inhibition of pig brain mitochondrial Complex II and III assessed as antimycin A-sensitive rate of cytochrome c reduction upon addition of succinate by measuring activity by spectrophotometric ally method (reference value: 100 + /- 5.6%); set-up: scale not given: the % may be the effect or the level left; settings: Mitochondria
# [5] = molecular target: T3, Amine oxidase [flavin-containing] A (Sus scrofa, UniProt Q6Q2J0); assay: Inhibition of pig brain mitochondrial MAO-A using [3H]5-HT as substrate incubated for 60 mins by liquid scintillation counting analysis; assay type: mitochondria, Mitochondria
# T3 sequence (Q6Q2J0 whole entry): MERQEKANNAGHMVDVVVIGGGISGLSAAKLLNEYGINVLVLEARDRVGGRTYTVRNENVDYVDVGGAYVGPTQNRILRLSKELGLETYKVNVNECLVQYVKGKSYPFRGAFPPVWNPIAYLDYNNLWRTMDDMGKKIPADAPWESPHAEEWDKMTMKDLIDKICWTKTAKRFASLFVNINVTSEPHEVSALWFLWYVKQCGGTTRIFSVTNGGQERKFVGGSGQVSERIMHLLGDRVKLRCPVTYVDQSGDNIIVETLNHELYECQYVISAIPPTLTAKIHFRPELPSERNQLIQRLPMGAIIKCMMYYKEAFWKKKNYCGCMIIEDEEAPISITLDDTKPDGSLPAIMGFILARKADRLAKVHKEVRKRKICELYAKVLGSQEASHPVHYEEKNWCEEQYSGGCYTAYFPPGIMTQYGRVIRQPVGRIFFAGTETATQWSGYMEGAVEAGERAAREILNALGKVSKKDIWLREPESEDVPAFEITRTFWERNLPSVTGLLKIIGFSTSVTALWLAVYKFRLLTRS
# Summary of the method: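 Pig brain mitochondria were preincubated with drug at 5–7 concentrations (1–1000 μM) for 60 min at 37 °C. Radiolabelled substrate was then added: [3H]5-HT for MAO-A (20 min) or [14C]PEA for MAO-B (1 min). The aldehyde product was counted by liquid scintillation. IC50 came from four-parameter logistic fits; mean ± SE of ≥2 runs.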
# [6] = system: HEK293; assay: Cytotoxicity against human HEK293 cells assessed as change in ATP level at 1 uM measured after 48 hrs by CellTiter-Glo assay; assay type: toxicity, cell-based; settings: hek293, 48 h
# Summary of the method: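 HEK293 or SH-SY5Y cells in DMEM with 10% FBS, 2 mM glutamine and NEAA were seeded at 7,500 cells per well and grown 24 h. They were then exposed to 1 or 10 μM compound (final 1% DMSO) for 48 h. ATP was read by CellTiter-Glo luminescence after CellTox Green, normalised to 1% DMSO and 100 μM valinomycin controls. At least two experiments in tetraplicate.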
# [7] = molecular target: T1, 3-hydroxyacyl-CoA dehydrogenase type-2 (Homo sapiens); assay: Binding affinity to 17beta-HSD10 (unknown origin) assessed as increase in denaturation temperature by differential scanning fluorimetry (DSF) assay; settings: dose 25-50 µM
# Summary of the method: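 Thermal shift assay with 1.43 μM 17β-HSD10 in 100 mM potassium phosphate pH 8.0 with SYPRO Orange (1:1000). Compounds were tested at 25 and 50 μmol/L. Fluorescence (Ex/Em 490/575) was recorded over 25–90 °C at 1 °C/min and Tm taken from melting curves. Triplicate; mean ± SD.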
# [8] = Cmax in male albino Wistar rat plasma at 60 mg/kg, po measured upto 1440 mins by HPLC-MS analysis; assay type: ADME, organism-based
# Summary of the method: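 Oral gavage via blunt needle into the stomach of male wild-type rats. Dose was 60 mg/kg from a 16 mM solution in 10% NMP, 25% Kolliphor EL and 65% saline. Rats were sacrificed at 15 time-points from 5 to 1440 min, 3 per point. Plasma and brain were analysed by HPLC-MS with non-compartmental analysis; values are mean ± SE of three.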
# [9] = Tmax in male albino Wistar rat plasma at 60 mg/kg, po measured upto 1440 mins by HPLC-MS analysis; assay type: ADME, organism-based
# Summary of the method: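 Single oral gavage of a 16 mM solution (blunt needle via oesophagus into stomach) to male wild-type rats, in 10% NMP, 25% Kolliphor EL and 65% saline. Three animals were killed at each of 15 time points from 5 to 1440 min and exsanguinated. Plasma levels were measured by HPLC-MS. Non-compartmental analysis gave mean ± SE of three.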
# [10] = Partition coefficient between Water and Octanol, logP of the compound by UHPLC-DAD-MS analysis; settings: pH 7.4
Structure (SMILES),pKa [1],Activity [2],Activity [3],Activity [4],IC50 ([5]; read-out: IC50),Activity [6],Activity [7],Cmax [8],Tmax [9],logP [10],IC50 [5]
CC(=O)Nc1ccc2nc(NC(=O)Nc3ccc(O)c(Cl)c3)sc2c1,9.83,22%,99.9%,97.4%,5.8 µM,Non-Toxic,Dose-Dependent Effect,13.5 nM,35 min,3.66,–
COc1ccc2nc(NC(=O)Nc3ccc(O)c(C(F)(F)F)c3)sc2c1,11.2,13%,92.7%,52.2%,79 µM,Non-Toxic,–,–,–,4.28,–
NC(=O)c1ccc2nc(NC(=O)Nc3ccc(O)c(Cl)c3)sc2c1,9.35,38.3%,94.4%,99.7%,–,Non-Toxic,–,–,–,3.32,Not Active
O=C(Nc1ccc(O)c(Cl)c1)Nc1nc2ccc(C(=O)O)cc2s1,9.75,17.5%,100%,–,85 µM,Non-Toxic,Dose-Dependent Effect,6.85 nM,25 min,1.19,–
